Results gathered from unrelated publications.
Protocols differ between the studies behind these lines.
P2RY14: P2Y purinoceptor 14 (P2RY14, Homo sapiens, UniProt Q15391)
IRAK4: Interleukin-1 receptor-associated kinase 4 (IRAK4, Homo sapiens, UniProt Q9NWZ3)
CYP2D6: Cytochrome P450 2D6 (CYP2D6, Homo sapiens, UniProt P10635)
TGFBR1: TGF-beta receptor type-1 (TGFBR1, Homo sapiens, UniProt P36897)

SMILES	target	test	setting	IC50
O=C(O)c1cc(-c2ccc(-c3ccncc3)cc2)c2ccc(-c3ccc(C(F)(F)F)cc3)cc2c1	P2RY14	ligand displacement in cells, flow cytometry		0.0408 µM
CS(=O)(=NC#N)c1ccccc1Nc1nc(Nc2ccc(CO)nc2)ncc1Cl (stereo not shown)	IRAK4	enzyme activity, inhibitor, radiometric		0.0189 µM
C=CCn1c(=O)c2cnc(Nc3ccc(N4CCN(C)CC4)cc3)nc2n1-c1ccc2c(n1)[C@@](O)(CC)CC2	CYP2D6	enzyme activity, inhibitor		50 µM
CC(C)OC(=O)[C@H](Cc1c[nH]c2ccccc12)NC(=O)c1cccs1	P2RY14	cAMP, antagonist		0.0458 µM
O=C(O)c1cc(-c2ccc(-n3cc(CCOP(=O)(O)O)nn3)cc2)c2ccc(-c3ccc(C(F)(F)F)cc3)cc2c1	P2RY14	ligand displacement in cells, flow cytometry		1.34 µM
c1coc(-c2n[nH]cc2-c2ccnc3ccccc23)c1	TGFBR1	enzyme activity, inhibitor, radiometric		1.1 µM
CC(C)(C)NS(=O)(=O)c1cccc(C(=O)N2CC3(CCC4(CC4)CC3)c3cc(NS(C)(=O)=O)ccc32)c1	Kinesin-like protein KIF11 (KIF11, Homo sapiens, UniProt P52732)	ATPase activity, inhibitor		> 100 µM
CC(C)OC(=O)[C@H](Cc1c[nH]c2ccccc12)NC(=O)c1ccc2ncccc2c1	P2RY14	cAMP, antagonist		0.0106 µM
C#Cc1cnc(Nc2ccc(CO)nc2)nc1Nc1ccccc1S(C)(=O)=NC#N (stereo not shown)	IRAK4	enzyme activity, inhibitor, radiometric		0.00399 µM
O=C(NO)c1ccc(Cn2cnc3c(Nc4cccc([N+](=O)[O-])c4)ncnc32)cc1	Histone deacetylase 3 (HDAC3, Homo sapiens, UniProt O15379)	enzyme activity, inhibitor, fluorescence		< 0.002 µM
CNC(=O)c1ccccc1Nc1nc(Nc2ccc(CO)cc2)ncc1Cl	IRAK4	enzyme activity, inhibitor, radiometric		0.00249 µM
COc1ccc(OCC(=O)N[C@@H](Cc2c[nH]c3ccccc23)C(=O)OC(C)C)cc1	P2RY14	cAMP, antagonist		0.0156 µM
Cn1cc(-c2ccnc3ccccc23)c(-c2ccccn2)n1	TGFBR1	enzyme activity, inhibitor, radiometric		0.75 µM
NCC(=O)O	ltaE (Escherichia coli, UniProt P75823)	enzyme activity, inhibitor		1900 µM
Cc1ccc(OCC(=O)N[C@@H](Cc2c[nH]c3ccccc23)C(=O)OC(C)C)cc1	P2RY14	cAMP, antagonist		0.0012 µM
O=C(O)c1cc(-c2ccc(-c3ccc(Cl)s3)cc2)c2ccc(-c3ccc(C(F)(F)F)cc3)cc2c1	P2RY14	ligand displacement in cells, flow cytometry		2.04 µM
CS(=O)(=O)c1ccccc1Nc1nc(Nc2ccnc(CO)c2)ncc1Cl	IRAK4	enzyme activity, inhibitor, radiometric		0.106 µM
CC(C)OC(=O)[C@H](Cc1c[nH]c2ccccc12)NC(=O)c1ccco1	P2RY14	cAMP, antagonist		0.0216 µM
CNC(=O)c1ccccc1Nc1nc(Nc2ccc(CO)cc2)ncc1C#N	IRAK4	enzyme activity, inhibitor, radiometric		0.108 µM
Cn1nccc1-c1ccc(-c2cc(C(=O)O)cc3cc(-c4ccc(C(F)(F)F)cc4)ccc23)cc1	P2RY14	ligand displacement in cells, flow cytometry		0.0491 µM
C#Cc1cnc(Nc2ccc(CO)cc2)nc1Nc1ccccc1C(=O)NC	IRAK4	enzyme activity, inhibitor, radiometric		0.00051 µM
COC(=O)/C=C/c1ccc(OCCN(C)c2ccccc2)cc1	Fatty acid CoA ligase Acsl3 (ACSL3, Homo sapiens, UniProt O95573)	enzyme activity, inhibitor		> 50 µM
CN(C)C(=O)c1cc2cnc(Nc3ccc(-c4ccc5c(=O)cc(N6CCOCC6)oc5c4)cc3)nc2n1C1CCCC1	CYP2D6	enzyme activity, inhibitor, fluorescence	pH 8	4.23 µM
OCc1ccc(Nc2ncc(Cl)c(Nc3ccccc3-c3nccs3)n2)cc1	IRAK4	enzyme activity, inhibitor, radiometric		0.0264 µM
O=C(O)c1cc(-c2ccc(-n3ccnn3)cc2)cc(-n2cc(-c3ccc(C(F)(F)F)cc3)nn2)c1	P2RY14	ligand displacement in cells, flow cytometry		2.03 µM
